Assay results published in ChEMBL document CHEMBL4513216, “Probing the Open Global Health Chemical Diversity Library for Multistage-Active Starting Points for Next-Generation Antimalarials” (ACS Infect Dis, 2020).

Experiment: Toxicity liver stage against HepG2, at 10uM
Format: cell-based
Set-up: test concentration 10 uM, cell line HepG2-A16-CD81EGFP
Settings: human, HepG2-A16-CD81EGFP cells; read-out: INHIBITION
Procedure, shortened: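 Uninfected HepG2-A16-CD81EGFP cells, 3 × 10^3 per well, 1536-well, plated on prespotted compound at 10 μM final, parasite-free screening media added to match infected plates; puromycin 10 μM positive, DMSO 0.5% negative; run in parallel with 48 h PbLuc assay at 37 °C, 5% CO2; viability by CellTiter-Glo luminescence, normalized to controls.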

SMILES	cytotoxicity at 10 µM
COc1ccc(NC(=O)CCC(C)C)c(N2CCN(C(C)=O)CC2)n1	8.43%
Cc1nnc(SCC(=O)NCC(c2ccccc2Cl)N(C)C)s1 (centres undefined)	2.67%
NC(=O)CSCC(=O)NC1(c2cccc(Cl)c2)CC1	-16.4%
CC(=O)c1c(F)cccc1NCC(O)C(C)(C)C (centres undefined)	18.7%
Cc1cn2c(n1)C(CNCC1=Cc3ccccc3OC1)CCC2 (centres undefined)	27.7%
CC(=O)c1cccc(OCC(=O)N(CC(C)C)C2CCN(C)CC2)c1	-17.6%
Cn1c2ccccc2c2ncn(CCCN3CCOCC3)c(=O)c21	18.3%
CCc1ccc(S(=O)(=O)NCCOc2ccc3nnc(C)n3n2)s1	-6.98%
COCCOc1ncccc1-c1noc([C@@H]2CCCN2C2CCC2)n1	-7.68%
O=C(NCc1cc2n(n1)CCCNC2)C1(c2ccc(Cl)cc2)CCC1	-9.72%
CCN(C)S(=O)(=O)NC(C)c1cnc(N(C)C2CCCCC2)nc1C (centres undefined)	-123%
c1ccc(CNCC2Cn3nnc(-c4ccncc4)c3CO2)nc1 (centres undefined)	-1.99%
O=C(NCc1ccccc1Cn1cncn1)C1CC1	-11.3%
O=C(NCCCN1CCOCC1)Nc1cnc2cc(Cl)ccc2c1O	1.29%
CC(C)N1CCC(CNC(=O)CCc2cc(F)ccc2F)C1 (centres undefined)	-5.38%
O=C1C[C@H]2[C@H](CCN2C(=O)c2ccno2)N1CC1CC1	2.77%
CCO[C@H]1COC[C@@H]1NC(=O)c1c[nH]nc1C1CCCCC1	-3.13%
Cc1nccn1-c1nccnc1C1CCN(Cc2ccc(F)cc2)CC1	-5.43%
CC[S+](CC)[c-]1c(=O)[nH]c(=O)n(CCc2ccc(F)cc2)c1=O	4.12%
CNS(=O)(=O)CCNc1cc(C)nc2cc(C)nn12	6.95%
Cc1cc(CN(C)CC(c2cccs2)N2CCOCC2)on1 (centres undefined)	0.049%
Cc1n[nH]c(C)c1CNC(=O)N(Cc1ccccc1)CC(C)(C)O	1.72%

SMILES	cytotoxicity at 10 µM
O=C(NC1CC1)[C@@H]1CCO[C@@H]2CCN(Cc3ccco3)C[C@H]21	-86.6%
Cc1c(F)cc(C(=O)O)cc1S(=O)(=O)Nc1ccc2c(c1)OCCO2	-1.45%
Cc1c(C2CCCN(C(=O)OC(C)(C)C)C2)n2c(nc1=O)CCC2 (centres undefined)	-16%
Cc1nc(O)c2nnn(C[C@H]3CCCN3C(=O)c3cccc(F)c3)c2n1	-0.00161%
Cc1cccc(CN2CCC3(CCN(Cc4ccccn4)C3)C2=O)c1 (centres undefined)	12%
COc1ccc(CC(=O)N2CCCC(n3nc(C)cc3C)C2)cc1 (centres undefined)	0.471%
c1ccc(O[C@@H]2CN(Cc3nccs3)[C@@H]3CCCO[C@@H]32)nc1	-8.52%
CC(C)CCN1C[C@H]2CCN(C(=O)NC3CCCC3)CC[C@H]2S1(=O)=O	4.87%
CC(C)NC(=O)C1CCc2nnc(CNC(=O)c3ccc(Cl)cc3Cl)n21 (centres undefined)	5.84%
CCN(CC)Cc1cnc2n1CCN(C1CCOC1)CC2 (centres undefined)	-146%
CN(C)c1ncc(CN2CCCC(Nc3ccc4c(c3)OCCO4)C2)s1 (centres undefined)	8.12%
Cn1cc(CN2CCC(F)(F)C3(CCN(c4ccccn4)C3)C2)cn1 (centres undefined)	-0.434%
CN1CCC(CNC(=O)CCSc2ccc3c(c2)OCCO3)C1 (centres undefined)	-3.13%
Cc1c(C(=O)NCCCC(N)=O)sc2ccc(F)cc12	14.6%
CC1CCC(O)(Cn2ncnc2-c2cccc(C#N)c2)CC1 (centres undefined)	0.775%
CNc1ncc(CN(C)C(=O)CCc2[nH]nc3c2CCCC3)cn1	3.8%
COc1cccc(C(=O)N2CCc3c(nc(N)[nH]c3=O)C2)c1C	1.96%
Cc1cccc(N(CC(=O)N2CCCCC2)Cc2ccno2)c1	3.1%
O=C1CC2(CCN(CC3CC3)C2)CN1c1ccc2c(c1)OCO2 (centres undefined)	-2.47%
NC(=O)NC(CC(=O)N1CCc2sccc2C1)c1cccc(Br)c1 (centres undefined)	3.43%
Cc1nc(CC(=O)NCc2csc(N3CCCC3)n2)cs1	-5.26%
Fc1cnc(N2CCCC3(CCN(Cc4cccs4)C3)C2)nc1 (centres undefined)	-71.1%

SMILES	cytotoxicity at 10 µM
CC(C)c1noc(C2CCCN2S(=O)(=O)Cc2ccc(F)cc2)n1 (centres undefined)	3.88%
CCOCCCC(=O)NCC(c1ccccc1)N1CCc2sccc2C1 (centres undefined)	2.69%
COc1c(CNCc2ccccc2Cn2cccn2)c(C)nn1C	9.79%
Cn1ccnc1CN1CCC2(CC1)CC(N1CCCC1)c1ccccc12 (centres undefined)	7.24%
CCNc1ncc(CN2C[C@H](C3CC3)[C@@H](N)C2)cn1	-40%
O=C(c1ccncc1)N1CCN2C[C@H](Oc3cncnc3)C[C@H]2C1	8.7%
Cc1cccc(N2CCN(C(=O)Cc3ccccc3O)C(C)C2)n1 (centres undefined)	13.5%
FC1(F)CCNCC12CCN(c1ccccn1)C2 (centres undefined)	-0.31%
Cc1nc(COC[C@@H]2CCC[C@@]23CNCCO3)cs1	3.29%
CC(=O)NCC(=O)NC1CCc2c(ccc(=O)n2CC2CC2)C1 (centres undefined)	7.89%
CCCNC(=O)c1cc2c(s1)CCN2C(=O)c1ccccc1	7.31%
O=C(NCC1CC1)[C@@H]1CC[C@@H]2[C@@H](CCN2Cc2ccco2)O1	4.62%
CC(C)c1nnc2n1CCN(C(=O)CN1CCc3sccc3C1)C2	-4.97%
O=S(=O)(NCC1CCN(c2cnccn2)CC1)C1CC1	11.3%
Cc1nn(CC(=O)n2cccn2)c(C)c1I	-11.5%
COc1ncnc(N(C)C)c1NC(=O)Cc1c[nH]c2ccc(F)cc12	-4.2%
CCC(C)Oc1ccc(CNCCc2c[nH]cn2)cc1Cl (centres undefined)	1.09%
c1cnc(N2CC[C@@H](N3CCOCC3)[C@@H]2Cc2ccncc2)nc1	2.9%
O=C([C@@H]1COC[C@H]2CN(CC3CCCC3)C[C@H]21)N1CCOCC1	14.9%
Cc1ccccc1N1CCN(c2cc(N(C)C)ncn2)C(C)C1 (centres undefined)	19.7%
CNC(=O)COc1nc(C(C)(C)C)no1	-0.425%
O=C(NCCCO)c1nc(-c2ccc3cc[nH]c3c2)no1	4.28%

SMILES	cytotoxicity at 10 µM
Cn1cc(-c2nc(C3CCN(CC4CC4)CC3)cc3c2ncn3C)cn1	-1.86%
Cc1nonc1NC(=O)C1SCCc2sccc21 (centres undefined)	-2.82%
COCCN1CC2(CCN(Cc3ccco3)CC2)c2ccccc21	18.3%
Cc1cnn(CC2CCCN2C(=O)Cc2cn3ccsc3n2)c1 (centres undefined)	-10.1%
CC(C)C(=O)N1CCC(n2nc(-c3ccco3)ccc2=O)CC1	-2.44%
O=C1COC2(CCN(Cc3ccncc3)CC2)CN1	-1.81%
Cn1nc(COCC2CC2)c2c1CCN(Cc1cccs1)C2	-101%
Cc1cccc(COC2COC3(CCN(Cc4ccoc4)CC3)C2)n1 (centres undefined)	-0.211%
CCN(Cc1ccoc1)C(=O)c1ccncc1O	6.85%
FC1(F)CCN(Cc2ccccn2)CC12CCN(c1ncccn1)C2 (centres undefined)	-95.8%
CCCC(C)C(=O)NCc1cn2cc(Br)ccc2n1 (centres undefined)	-6.6%
O=C(c1ccc(O)c(Cl)c1)N(Cc1ccncc1)C1CC1	-8.99%
O=C(C1CCOCC1)N1CCC2(CC1)CC(Oc1ccccc1)CO2 (centres undefined)	-17.3%
COc1cc(C(=O)N2CCCS2(=O)=O)ccc1OC(C)C	-17.6%
N#Cc1cccc(S(=O)(=O)N2CCCCC2C(N)=O)c1 (centres undefined)	0.645%
Cc1cc(N2CCOC(c3ccc(C(N)=O)cn3)C2)ncn1 (centres undefined)	5.45%
CC(C)CN1CCN(C(=O)c2[nH]nnc2Nc2ccccc2F)CC1	18.7%
COc1ccc(CN2CCN(c3nccnc3OC)CC2=O)cc1	2.82%
Cc1ncnc2c1CCN(C(=O)N(C)C)CC2	-79.1%
COCCOCC1(CNCc2ccc(OC)cc2)C[C@@H](O)[C@@H](O)C1 (some centres undefined)	-7.46%
COC[C@]12COC[C@H]1CN(Cc1cc(OC)cc(OC)c1)C2	-6.33%
c1ccc(CN2Cc3ccnn3CC(COCc3cccnc3)C2)nc1 (centres undefined)	-146%

SMILES	cytotoxicity at 10 µM
CCc1nn(C)c(Cl)c1CN1C[C@@H](NC(=O)N(C)C)[C@H](C(C)C)C1	11.4%
Cc1nc(CNCC2COCc3c(-c4ccoc4)nnn3C2)cs1 (centres undefined)	8.22%
CCCC(Nc1c(C#N)c(=O)n(C)c(=O)n1C)c1ccc(F)cc1F (centres undefined)	-13.2%
Cc1oncc1C(=O)N1CC[C@H]2C[C@H](c3ccncn3)O[C@@H]2C1	-67.4%
CN(C)C(C(=O)N1CCC(c2ncc[nH]2)CC1)c1ccc2c(c1)OCO2 (centres undefined)	2.8%
c1csc(CN2C[C@@H](n3cccn3)[C@H]3OCCC[C@H]32)c1	1.63%
CCc1n[nH]c(C2CN(C(=O)COCC(F)(F)F)CCO2)n1 (centres undefined)	-3.48%
CCS(=O)(=O)N1CCN(C(=O)C(C)C)CC2(CC(=O)N(C)C2)C1 (centres undefined)	8.4%
O=C(NCCCN1CCCC1=O)c1ccc(-n2ccc3ccccc32)s1	6.69%
CN(CC1CC1)C(=O)CN1CCCC1c1cnn(C)c1 (centres undefined)	2.01%
CC1=CC(C)(C)N(CN2C(=O)c3ccccc3C2=O)c2ccc(C)cc21	-3.49%
CC(CN1CCC2(CC1)c1nc[nH]c1CCN2S(C)(=O)=O)C(F)(F)F (centres undefined)	-8.51%
c1ccc(CCNc2cccc(C3CCCNC3)n2)cc1 (centres undefined)	-3.18%
COCC(=O)N1CCC2(CC1)c1ccccc1[C@@H](N1CCSCC1)[C@@H]2O	4.58%
CCNC(=O)COc1cc(CC)c2c(C)nn(-c3ccc(C)cc3)c2n1	0.409%
Cc1ccc2c(c1)CN(C(=O)C1CCCCC1)C(CN(C)C)CO2 (centres undefined)	1.85%
F[C@@H]1CN(CC2CC2)C[C@@H]1OCc1nc2ccc(C(F)(F)F)cc2[nH]1	-6.22%
c1cncc(CN2CCC3(CCCN(c4nncs4)C3)C2)c1 (centres undefined)	-144%
O=C(c1cccnc1)N1CCc2onc(CN3CCCC3)c2C1	4.86%
Cc1nc(-c2ccccc2)n(CC(=O)NC2CCCCC2)n1	-1.16%
C1CCC(CNC2CCCN(Cc3noc(C4CC4)n3)C2)CC1 (centres undefined)	-4.15%
